Sampled rows, rich in hits. Any-hit rate of the full collection: about 1.8%.
Tb MetRS inh: T. brucei MetRS inhibitors, primary screen, biochemical, luminescence | 0.4% of 360,000 active | AID 624268, 2012 | methionyl-tRNA synthetase (Trypanosoma brucei brucei) | inhibition, % at 11.9 µM | purified T. brucei MetRS, ATP depletion, Kinase-Glo luminescence;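 active = inhibition above a per-plate cutoff of the control wells' mean inhibition plus 3 SD, cut at about 5.5% in these data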;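 also: 0% = DMSO wells median and 100% = median of wells with control inhibitor compound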
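Material – parasite MetRS enzyme · Medium – HEPES-MgCl2-KCl buffer plus DTT, spermine, BSA, pyrophosphatase · Reagent – ATP, methionine and E. coli bulk tRNA substrates · Times – 15 min enzyme-compound preincubation, 2 h reaction, 10 min detection, 25 °C · Measured by – luminescence of leftover ATP · Evaluation – percent inhibition relative to median high and low control wells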
PG9 Ab binder: binders of HIV-1 gp120 antibody PG9, primary screen, biochemical, TR-FRET; HIV-1 gp120 / PG9 antibody interaction; TR-FRET gp120-PG9 antibody binding; inhibition, % at 6.7 µM; 0.43% of 360,000 active; in the data active = inhibition above about 8.5%
Rin1-Abl PPI inh: inhibitors of Rin1-Abl protein binding, primary screen, biochemical, TR-FRET. Tyrosine-protein kinase ABL1 (Homo sapiens) + Ras and Rab interactor 1 (Homo sapiens), …. inhibition, % at 7.35 µM. 0.4% of 360,000 active; in the data active = inhibition above about 5%, passing the limit was not always enough
Rev-erbA mod: modulators of Rev-erb alpha DNA binding, primary screen, biochemical, FITC-DNA, fluorescence polarization, uHTS. 0.79% of 370,000 active. activity, % at 10 µM. Rev-erbα–FITC-DNA binding, 90 min;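 active = activity above about 14%, limit read from the data; passing the limit was not always enough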;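 also: 0% = DMSO wells with 35 nM protein and 100% = DMSO wells with 750 nM protein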
Rin1 Abl conf: Rin1-Abl binding inhibitor retest, confirmation, biochemical, TR-FRET | inhibition, % at 7.35 µM | purified proteins | 49% of 1,300 active | shares compounds with Rin1-Abl PPI inh | AID 602124, 2011
GFP quencher: GFP fluorescence inhibitors and quenchers, artefact control for Rin1-Abl interaction inhibitor project, biochemical. shares compounds with Rin1-Abl PPI inh. inhibitors/quenchers counterscreen. inhibition, % at 6.75 µM. 8.5% of 1,300 active. AID 602125, 2011;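 also: ABL1-eGFP fusion protein alone without its partner RIN1-SBP; 0% = protein with vehicle and 100% = wells lacking protein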
GFP quench dose: GFP fluorescence inhibitors and quenchers, dose response, artefact control for Rin1-Abl interaction inhibitor project, biochemical; shares compounds with Rin1-Abl PPI inh; GFP fluorescence interference/quenching counterscreen; IC50, µM; 230 tested, under 10 active; call rule not given here;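 also: ABL1-eGFP fusion protein alone without its RIN1 binding partner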
* hit, by the source's call; . = no result shown; ! = repeats disagree. Rule as the data show it, unless noted: active = inhibition above about 6.5%; inactive = the rest.

SMILES | Tb MetRS inh | PG9 Ab binder | Rin1-Abl PPI inh | Rev-erbA mod | Rin1 Abl conf | GFP quencher | others
Cc1nn(C)c(C(=O)NNC(=S)NCc2ccccc2)c1Cl | 0 | -2 | 7.3* | 3 | -3 | 0
Cc1cccc(OCC(=O)OC(C)C(=O)Nc2ccc(S(=O)(=O)N3CCCCC3)cc2)c1 (configuration not stated) | -1 | 3 | 3 | 5 | . | .
CCN(C(=O)CN1C(=O)COc2ccc(S(=O)(=O)N3CCOCC3)cc21)c1ccc(OC)cc1 | 0 | 1 | 8.2* | -4 | 11* | 0
CC(C)CNc1ncnc2c1ncn2[C@H]1CN(Cc2ccc(Cl)cc2)C[C@@H](CO)O1 | 0 | 2 | 18* | -1 | 10* | -2
CC(=O)Nc1ccc(C(=O)N2c3ccccc3N=C(c3ccc4c(c3)OCO4)C2C(=O)NCc2ccccc2)cc1 (configuration not stated) | 0 | -3 | . | -1 | . | .
CCN1CCN(C(=O)NC(C(=O)N[C@H]2C(=O)N3C(C(=O)O)=C(CSc4nnnn4C)CSC23)c2ccc(O)cc2)C(=O)C1=O (some centres not stated) | . | . | . | -8 | . | .
COc1ccc(C(CNC(=O)COc2cc(C)ccc2Cl)N2CCCCC2)cc1 (configuration not stated) | 0 | 1 | 14* | -5 | -1 | -4
OCC1(CCOc2ccccc2)CCN(Cc2ccncc2)CC1 | -1 | -2 | 12* | 0 | 12* | -2
CN(Cc1ccccc1)C(=O)c1ccc(NC(=O)Cc2cccc(NC(=O)C3CCN(C(=O)C4CCC4)CC3)c2)cc1 | 0 | 0 | 1 | -3 | . | .
Cc1cccc(N2CCN(C(=O)CCCCCn3c(=S)[nH]c4ccc(N5CCOCC5)cc4c3=O)CC2)c1C | -1 | 0 | -1 | 1 | . | .
CN(C)c1ccc(CNC(=O)C2Cc3c(-c4cccc(C(N)=O)c4)ccnc3O2)cc1 (configuration not stated) | 0 | -1 | 7.0* | 0 | 7.2* | -2
COc1cccc(N=C2SC(C(=O)Nc3ccc(F)cc3)CC(=O)N2C)c1 (configuration not stated) | 5 | -1 | 10* | -6 | -1 | -1
COC(=O)c1ccc(CSc2nnc(-c3ccccc3)n2C)o1 | -1 | 0 | 23* | 0 | 32* | 0 | GFP quench dose=>68
CN1C(=O)N(C)c2ccc(C=O)c3cccc1c23 | 1 | -3 | 2 | 8 | . | .
O=C(NNC(=O)c1cc(O)c(O)c(O)c1)NC1CCCCC1 | 2 | 0 | 22* | 2 | 22* | 14*
CC(C)N(CC(N)=O)C(=O)c1sc2cc(F)ccc2c1Cl | -2 | 0 | 7.0* | -4 | 0 | 1
CCC[C@H]1[C@@H](OC(=O)NC2CCC2)CC[C@@]23CCCN2C(=O)CCC[C@@H]13 | . | . | . | -2 | . | .
O=S(=O)(c1cccc(-n2cnnn2)c1)N1CCOCC1 | 0 | -1 | 8.9* | 4 | 0 | -3
COc1cc(/C=C2\CC/C(=C\c3cc(OC)c(O)c(OC)c3)C2=O)cc(OC)c1O | 0 | -7 | 30* | -14 | 34* | 24*
C[C@@H](c1ccccc1)N1C[C@@H](COCc2ccccc2)Oc2cc(N3CCC[C@H]3CO)ccc2S1(=O)=O | 0 | -1 | . | 5 | . | .
COc1ccc(C(C)C)cc1S(=O)(=O)n1cnc(C)c1 | 0 | 2 | 8.0* | -3 | -3 | 0
CN(/N=C/c1ccc(O)cc1O)c1ncc(C(F)(F)F)cc1Cl | 0 | -3 | 8.6* | -3 | 0 | 0
Cn1nc(C(F)(F)F)c(-c2cccc(C(F)(F)F)c2)c1NC(=O)c1ccco1 | -1 | 0 | 1 | -6 | . | .
Cc1cc(=O)oc2cc(OCC3CC(c4ccccc4)=NO3)ccc12 (configuration not stated) | 0 | . | 11* | -1 | -5 | -2
O=C1/C(=C\c2cccc([N+](=O)[O-])c2O)SC(=S)N1Cc1ccccc1 | -2 | 0 | -2 | -16 | . | .

Screening data (PubChem BioAssay)
